Series [1] in a line: Evaluated for salidiuretic activity measured as sodium ion excretion in Rat, administered orally at a dose of 16.5 mg/kg. It counts as organism-based. The arrangement: dose 16.5 mg/kg. As to conditions: Urine. A digest of the protocol:
(§1)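 Female Charles-River rats (150–170 g), overnight on sugar diet with water ad libitum. Compound dissolved in DMF, diluted with water containing Tween 80 (final 4% DMF), given po in 5.0 mL; concurrent vehicle placebo. Three rats per metabolism cage; 0–5 h urine analysed for Na+, K+, Cl-. Values: mequiv × 100 per cage, geometric means of three cages per dose; scored 0–6 by Na+.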

Series [2] is described as follows: Compound administered orally at a dose of 5 mg/kg was evaluated for salidiuretic activity measured as sodium ion excretion in Rat. Also on record: dose 5 mg/kg. The conditions noted are these: Urine. In kind it is organism-based. Summed up: as §1
Series [3] relates to Rattus norvegicus. Kind of series: Evaluated for salidiuretic activity measured as sodium ion excretion in Rat, administered orally at a dose of 50 mg/kg. The arrangement: unit not given beside the values. As to conditions: route oral. In kind it is functional, Urine. Summed up:
as §1

Series [4] has as its system Canis familiaris. Kind of series: Compound administered intravenously at a dose of 5 mg/kg was evaluated for salidiuretic activity measured as sodium ion excretion in Dog. In kind it is ADME, organism-based, Canis lupus familiaris, Urine. The arrangement: dose 5 mg/kg, route intravenous. The conditions noted are these: in vivo, iv. Summed up:
(§2)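 Conditioned female mongrel dogs, postabsorptive, water-loaded (500 mL po) 1 h before sodium pentobarbital anesthesia (30 mg/kg iv). Bladder catheter; creatinine 4 g sc; phosphate–mannitol buffer pH 7.4 infused (3.0 mL/min) throughout. […] Urine Na+ measured; response scored 0–6.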

The subject of series [5] is Rattus norvegicus. Description: Compound administered orally at a dose of 81 mg/kg was evaluated for salidiuretic activity measured as sodium ion excretion in Rat. In kind it is ADME, organism-based, Urine. As to conditions: in vivo, po. The arrangement: dose 81 mg/kg, route oral; unit not given beside the values. A digest of the protocol: as §1
Series [6] relates to Canis familiaris. Kind of series: Compound administered intravenously was evaluated for salidiuretic activity measured as sodium ion excretion in Dog; Value ranges from 0-99. In kind it is ADME, organism-based, Canis lupus familiaris, Urine. The conditions noted are these: in vivo, iv. Summed up: as §2
Series [7] has as its system Canis familiaris. Kind of series: Salidiuretic activity in dog following i.v. dosing at 5 mg/kg. In kind it is functional, Canis lupus familiaris, Urine. Also on record: unit not given beside the values. As to conditions: route intravenous. Summed up: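 Conditioned female mongrel dogs, postabsorptive, got a 500 mL oral water load 1 h before pentobarbital anesthesia (30 mg/kg iv). After replicate 15-min control collections, compound was given as an iv stat injection.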

Series [8] concerns Rattus norvegicus. Kind of series: Compound administered orally at a dose of 1 mg/kg was evaluated for salidiuretic activity measured as sodium ion excretion in Rat. The conditions noted are these: in vivo, po.
The subject of series [9] is Canis familiaris. Kind of series: Compound administered intravenously at a dose of 5 mg/kg was evaluated for salidiuretic activity measured as sodium ion excretion in Dog; Value ranges from 800-899. The conditions noted are these: in vivo, iv. Also on record: dose 5 mg/kg, route intravenous; unit not given beside the values. It counts as ADME, organism-based, Canis lupus familiaris, Urine. Summed up: as §2

The subject of series [10] is Canis familiaris. Description: Compound administered intravenously at a dose of 5 mg/kg was evaluated for salidiuretic activity measured as sodium ion excretion in Dog; Value ranges from 100-249. Also on record: dose 5 mg/kg, route intravenous. In kind it is ADME, organism-based, Canis lupus familiaris, Urine. As to conditions: in vivo, iv. Summed up: as §2

Bounds are passed on as bounds.

For `Cc1c(Cl)c(C)c(CN)c(O)c1Cl.Cl`, the Diuretic activity in series [1] was found to be 2.7; in [2], 1.4; in [3], 3.3.

As for `CC(C)(C)c1cc(F)c(O)c(CN)c1.Cl`, the Diuretic activity was 2.7 in [1], 1.4 in [2], above 900 in series [4] and 3.3 in series [3].

As for `Cl.NCc1c(O)c(Cl)cc(Cl)c1O`, the Diuretic activity in series [1] worked out at 0.5; in series [2] it was 0.3; in series [5] it was 1.5; in series [3] it was 1.2; in series [6] it was 0.

As for `NCc1c(O)ccc(Cl)c1Cl`, the Diuretic activity was determined as 0.5 in series [1]; 0.3 in series [2]; 250 in series [7]; 1.5 in series [5]; 1.2 in series [3].

`Cl.NCc1cc(Cl)cc(C(=O)O)c1O` had a Diuretic activity in series [7] of 250.

Regarding `CCC(C)c1cc(Cl)c(O)c(CN)c1.Cl` (stereo not given), the Diuretic activity in series [1] amounted to 3.3; in series [2], 2.6; in series [8] it was 0.7; in series [3], 3.6; in series [9], 800.

Regarding `Cc1c(Cl)c(C)c(CN)c(O)c1CN.Cl.Cl`, the Diuretic activity is on record as below 0.3 in series [5] and below 0.2 in [3].

Regarding `Cl.NCc1c(O)c(Cl)c(Cl)c(Cl)c1Cl`, the Diuretic activity in [1] was 2.7; in series [2], 1.4; in series [7] it was 250; in [3], 3.3.

The molecule `Cc1c(Cl)cc(CN)c(O)c1C.Cl` yielded a Diuretic activity in series [6] of 0.

As to `COc1cc(Cl)c(Cl)c(CN)c1O.Cl`, the Diuretic activity came out at 0.5 in [1]; 0.3 in [2]; 100 in series [10]; 1.5 in series [5]; 1.2 in [3].

Molecule `CC(C)(c1ccccc1)c1ccc(O)c(CN)c1.Cl` returned a Diuretic activity in series [7] of 250.

With `Cc1c(Br)c(C)c(CN)c(O)c1Br.Cl`, the Diuretic activity in series [1] was 2.7; in series [2] it was 1.4; in [3], 3.3; in series [9] it was 800.

In series [6], `CC(C)(C)CC(C)(C)c1cc(Cl)c(O)c(CN)c1.Cl` registered a Diuretic activity of 0.

Regarding `COc1cc(C)cc(CN)c1O.Cl`, in [10], the Diuretic activity was 100.

Turning to `CC(C)(C)c1cc(CN)c(O)c(C(C)(C)C)c1`, in [6], the Diuretic activity is listed as 0.

`Cl.NCc1cc(Cl)cc(-c2ccccc2)c1O` came in with a Diuretic activity in [7] of 250.

Consider `CCCc1ccc(O)c(CN)c1.Cl`, for which, in [7], the Diuretic activity is 250.

Molecule `Cl.NCc1cc(CN)c(Cl)c(Cl)c1O` showed a Diuretic activity in series [6] of 0.

As to `CC(C)(C)c1cc(CN)c(O)c(C(F)(F)F)c1.Cl`, the Diuretic activity in series [1] came out at 2.7; in series [2], 1.4; in [3], 3.3; in series [9] it was 800.

As for `Cc1cc(Cl)c(O)c(CN)c1.Cl`, the Diuretic activity came to 0.6 in series [1]; 0.4 in [2]; 100 in [10]; 2.4 in series [5]; 1.8 in series [3].

As for `Cl.NCc1c(O)c(Cl)cc(Cl)c1F`, the Diuretic activity in series [1] came to 2.7; in [2] it was 1.4; in [3], 3.3; in [9], 800.

Turning to `Cl.NCc1cc(Cl)c(Cl)c(Cl)c1O`, the Diuretic activity in series [1] worked out at 2.7; in series [2], 1.4; in series [7], 250; in series [3], 3.3.

Turning to `Cc1c(C)c(C)c(CN)c(O)c1C.Cl`, the Diuretic activity came out at 1.4 in [1]; 0.5 in series [2]; 250 in series [7]; 2.9 in [5]; 2.4 in series [3].

`Cc1cc(C)c(O)c(CN)c1C.Cl`: the Diuretic activity was 0.6 in series [1]; 0.4 in series [2]; 250 in [7]; 2.4 in [5]; 1.8 in series [3].

In [7], `Cl.NCc1cc(Cl)cc(F)c1O` came in with a Diuretic activity of 250.

In series [6], `Cc1cc(N)c(C)c(CN)c1O.Cl.Cl` yielded a Diuretic activity of 0.

For the molecule `CCCc1cc(C(C)(C)C)cc(CN)c1O.Cl`, in series [6], the Diuretic activity worked out at 0.

For `CCc1cc(Cl)c(O)c(CN)c1.Cl`, the Diuretic activity was 2.7 in series [1], 1.4 in [2], above 900 in series [4] and 3.3 in series [3].

Turning to `Cl.NCc1cc(I)cc(I)c1O`, the Diuretic activity in series [1] stood at 1.4; in series [2], 0.5; in series [5] it was 2.9; in [3], 2.4; in series [9] it was 800.

On to `CCC(C)(C)c1cc(I)c(O)c(CN)c1.Cl`, for which the Diuretic activity in series [1] turned out to be 1.4; in [2] it was 0.5; in [5] it was 2.9; in series [3], 2.4; in series [9], 800.

In series [6], `Cc1cc(Cl)c(C)c(CN)c1O.Cl` registered a Diuretic activity of 0.

On to `COc1c(Cl)c(OC)c(CN)c(O)c1I.Cl`, for which the Diuretic activity in series [1] worked out at 2.7; in [2] it was 1.4; in [3], 3.3; in [9] it was 800.

Consider `Cc1cc(CN)c(O)c(C(C)(C)C)c1.Cl`, for which, in [10], the Diuretic activity is on record as 100.

Regarding `CC(C)(C)c1cc(CN)c(O)c(Oc2ccc(Cl)cc2)c1.Cl`, the Diuretic activity in [1] was 0.6; in [2], 0.4; in series [10], 100; in series [5], 2.4; in [3] it was 1.8.

For `CCCCc1cc(I)c(O)c(CN)c1.Cl`, the Diuretic activity is given as 100 in [10], below 0.3 in series [5] and below 0.2 in [3].

In series [6], `Cc1cc(O)c(CN)c(C)c1C.Cl` displayed a Diuretic activity of 0.

With `CCCCc1cc(C)c(O)c(CN)c1.Cl`, in series [10], the Diuretic activity amounted to 100.

For `NCc1cc(Cl)ccc1O`, the Diuretic activity in [1] was determined as 0.5; in series [2], 0.3; in series [7], 250; in series [5], 1.5; in series [3], 1.2.

In series [7], `Cc1c(Cl)ccc(O)c1CN.Cl` gave a Diuretic activity of 250.

Turning to `CC(C)Cc1cc(I)c(O)c(CN)c1.Cl`, the Diuretic activity in series [1] turned out to be 0.5; in series [2] it was 0.3; in series [10] it was 100; in [5], 1.5; in [3], 1.2.

In the case of `COc1c(C(C)(C)C)cc(I)c(O)c1CN.Cl`, the Diuretic activity in series [1] was 1.4; in series [2], 0.5; in series [5], 2.9; in series [3], 2.4; in [9], 800.

For the molecule `CCOC(=O)c1cc(I)c(O)c(CN)c1.Cl`, the Diuretic activity in series [7] is 250; in series [5] it was 2.4; in series [3], 1.8.

With `Cc1c(Cl)c(C(C)(C)C)c(Cl)c(O)c1CN.Cl`, the Diuretic activity in series [1] amounted to 1.4; in series [2], 0.5; in series [5], 2.9; in series [3] it was 2.4.

In the case of `Br.Cc1c(O)c(CN)c(Cl)c(C)c1Cl`, the figures for the Diuretic activity in series [10], in series [5] and in [3] were 100, below 0.3 and below 0.2, respectively.

Regarding `Cc1cc(Cl)cc(CN)c1O.Cl`, the Diuretic activity in series [10] was 100.

Take `CC(C)(C)c1c(Cl)cc(CN)c(O)c1Cl.Cl`: the Diuretic activity in series [1] is 1.4; in [2], 0.5; in series [7], 250; in series [5], 2.9; in series [3] it was 2.4.

On to `CCc1c(Cl)c(C)c(Cl)c(O)c1CN.Cl`, for which the Diuretic activity was 0.5 in [1]; 0.3 in series [2]; 100 in series [10]; 1.5 in [5]; 1.2 in series [3].

As to `Cl.NCc1cc(Cl)cc(I)c1O`, the Diuretic activity stood at 0.6 in series [1]; 0.4 in series [2]; 2.4 in series [5]; 1.8 in [3]; 800 in series [9].

Take `CCCc1cc(CN)c(O)c(OC)c1.Cl`: in series [7], the Diuretic activity turned out to be 250.

With `CCCc1cc(CN)c(O)c(CCC)c1.Cl`, the Diuretic activity in [7] worked out at 250.

The values above are taken from ChEMBL document CHEMBL1121573, “2-(Aminomethyl)phenols, a new class of saluretic agents. 1. Effects of nuclear substitution” (J Med Chem, 1980).
